Results taken from ChEMBL document CHEMBL4725358 (J Med Chem, 2020).
Calls of active or inactive are those of the source. No cut-off for these calls is given here.

Columns and labels:
Format in all cases: cell-based
[1] = target: Probable G-protein coupled receptor 34 (Mus musculus) (UniProt Q9R1K6); assay: Agonist activity at mouse GPR34 expressed in HEK293 cells co-transfected with AP-TGFalpha/Galphaq/i1 assessed as induction of ectodomain shedding of membrane bound AP-TGFalpha after 1 hr by p-NPP substrate based microplate reader analysis relative to control
Chain of Probable G-protein coupled receptor 34 (Mus musculus) (Q9R1K6 whole entry, the tested form may be a part): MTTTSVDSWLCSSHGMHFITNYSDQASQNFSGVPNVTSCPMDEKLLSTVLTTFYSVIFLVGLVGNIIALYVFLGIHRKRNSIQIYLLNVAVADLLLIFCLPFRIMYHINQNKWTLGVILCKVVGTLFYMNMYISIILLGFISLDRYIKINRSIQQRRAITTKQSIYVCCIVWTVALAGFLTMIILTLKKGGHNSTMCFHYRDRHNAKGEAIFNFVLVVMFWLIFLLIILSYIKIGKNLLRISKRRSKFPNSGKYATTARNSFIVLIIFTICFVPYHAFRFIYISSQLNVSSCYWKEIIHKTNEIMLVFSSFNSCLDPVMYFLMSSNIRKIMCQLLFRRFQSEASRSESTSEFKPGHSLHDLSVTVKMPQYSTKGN
Outline: (§1)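 HEK293 cells transiently transfected with AP-TGFα, chimeric Gα and mouse GPR34 vectors, then treated with compound. Empty-vector cells (AP-TGFα plus chimeric Gα) served as background. Receptor-specific AP-TGFα release was taken after subtracting that background, and concentration-response curves gave EC50 and Emax. Mean and SEM of 3−8 independent experiments.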

[2] = target: Putative P2Y purinoceptor 10 (Mus musculus) (UniProt Q8BFU7); assay: Agonist activity at mouse P2Y10 expressed in HEK293 cells co-transfected with AP-TGFalpha/Galphaq/i1 assessed as induction of ectodomain shedding of membrane bound AP-TGFalpha after 1 hr by p-NPP substrate based microplate reader analysis relative to positive control
Chain of Putative P2Y purinoceptor 10 (Mus musculus) (Q8BFU7 whole entry, the tested form may be a part): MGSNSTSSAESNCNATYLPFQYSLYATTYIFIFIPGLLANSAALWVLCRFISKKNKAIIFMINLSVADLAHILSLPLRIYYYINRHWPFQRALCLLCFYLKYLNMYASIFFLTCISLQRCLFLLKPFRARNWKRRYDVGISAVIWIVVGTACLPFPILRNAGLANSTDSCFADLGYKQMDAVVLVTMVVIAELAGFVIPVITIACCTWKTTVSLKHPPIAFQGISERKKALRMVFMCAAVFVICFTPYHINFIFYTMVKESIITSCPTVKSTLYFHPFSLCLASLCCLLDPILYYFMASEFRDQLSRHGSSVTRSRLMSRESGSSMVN
Outline: (§2)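 Run the same way as the GPR34 shedding assay, but with a mouse P2Y10 expression vector in HEK293 cells alongside AP-TGFα and chimeric Gα. Receptor-specific AP-TGFα release was found by subtracting the empty-vector background. EC50 and Emax came from concentration-response curves. Mean and SEM of 3−8 independent experiments.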

[3] = target: Putative P2Y purinoceptor 10 (Mus musculus) (UniProt Q8BFU7); assay: Agonist activity at mouse P2Y10 expressed in HEK293 cells co-transfected with AP-TGFalpha/Galphaq/i1 assessed as induction of ectodomain shedding of membrane bound AP-TGFalpha after 1 hr by p-NPP substrate based microplate reader analysis relative to control; outline: as §2
[4] = target: Probable G-protein coupled receptor 34 (Mus musculus) (UniProt Q9R1K6); assay: Agonist activity at mouse GPR34 expressed in HEK293 cells co-transfected with AP-TGFalpha/Galphaq/i1 assessed as induction of ectodomain shedding of membrane bound AP-TGFalpha after 1 hr by p-NPP substrate based microplate reader analysis relative to positive control; outline: as §1
[5] = target: Putative P2Y purinoceptor 10 (Mus musculus, UniProt Q8BFU7); assay: Agonist activity at mouse P2Y10 expressed in HEK293 cells co-transfected with AP-TGFalpha/Galphaq/i1 assessed as induction of ectodomain shedding of membrane bound AP-TGFalpha after 1 hr by p-NPP substrate based microplate reader analysis; outline: as §2
Chain of Putative P2Y purinoceptor 10 (Q8BFU7 whole entry, the tested form may be a part): as above

[6] = target: Probable G-protein coupled receptor 34 (Mus musculus, UniProt Q9R1K6); assay: Agonist activity at mouse GPR34 expressed in HEK293 cells co-transfected with AP-TGFalpha/Galphaq/i1 assessed as induction of ectodomain shedding of membrane bound AP-TGFalpha after 1 hr by p-NPP substrate based microplate reader analysis; conditions: read-out: EC50; outline: as §1
Chain of Probable G-protein coupled receptor 34 (Q9R1K6 whole entry, the tested form may be a part): as the sequence (Q9R1K6 whole entry, the tested form may be a part) above

[7] = target: T1, G protein-coupled receptor 34a (Danio rerio, UniProt Q6XCC7); assay: Agonist activity at zebrafish GPR34 type a expressed in HEK293 cells co-transfected with AP-TGFalpha/Galphaq/i1 assessed as induction of ectodomain shedding of membrane bound AP-TGFalpha after 1 hr by p-NPP substrate based microplate reader analysis
T1 sequence (Q6XCC7 whole entry): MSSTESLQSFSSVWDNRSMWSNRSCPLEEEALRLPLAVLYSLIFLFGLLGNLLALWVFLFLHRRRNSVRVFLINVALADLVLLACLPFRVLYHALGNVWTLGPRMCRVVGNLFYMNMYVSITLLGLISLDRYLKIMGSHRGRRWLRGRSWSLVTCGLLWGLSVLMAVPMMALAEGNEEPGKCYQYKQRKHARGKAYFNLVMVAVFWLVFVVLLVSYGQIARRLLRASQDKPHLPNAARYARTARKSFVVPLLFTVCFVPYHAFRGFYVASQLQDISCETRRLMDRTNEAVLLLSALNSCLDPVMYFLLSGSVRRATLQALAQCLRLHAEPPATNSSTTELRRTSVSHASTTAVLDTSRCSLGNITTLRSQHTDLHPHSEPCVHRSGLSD

[8] = target: T2, G protein-coupled receptor 34b (Danio rerio, UniProt B0S6P9); assay: Agonist activity at zebrafish GPR34 type b expressed in HEK293 cells co-transfected with AP-TGFalpha/Galphaq/i1 assessed as induction of ectodomain shedding of membrane bound AP-TGFalpha after 1 hr by p-NPP substrate based microplate reader analysis
T2 sequence (B0S6P9 whole entry): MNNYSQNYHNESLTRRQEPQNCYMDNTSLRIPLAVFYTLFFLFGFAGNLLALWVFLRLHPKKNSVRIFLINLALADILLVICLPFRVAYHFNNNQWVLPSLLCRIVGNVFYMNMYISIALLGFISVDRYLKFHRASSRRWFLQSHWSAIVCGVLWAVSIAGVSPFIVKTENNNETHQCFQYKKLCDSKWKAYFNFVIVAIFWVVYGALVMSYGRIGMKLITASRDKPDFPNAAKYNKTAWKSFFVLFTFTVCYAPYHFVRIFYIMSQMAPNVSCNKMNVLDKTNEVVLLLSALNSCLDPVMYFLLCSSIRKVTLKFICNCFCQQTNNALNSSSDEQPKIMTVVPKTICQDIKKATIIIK

Emax [1]	fold change (FC) ([2]; filed as agonist)	Emax [3]	fold change (FC) ([4]; filed as agonist)	EC50 [5] [nM]	EC50 [6] [nM]	fold change (FC) [2]	fold change (FC) [4]	EC50 [7] [nM]	EC50 [8] [nM]	SMILES
4.4%	0.029	13.1%	0.12	53	320					CCCCCCCC/C=C\CCCCCCCC(=O)OCCCCOP(=O)(O)OC[C@H](N)C(=O)O
12.3%		inactive	29	> 3000	3.5	inactive				CCCCCCCC/C=C\CCCCCCCC(=O)OC[C@@H](COCC)OP(=O)(O)OC[C@H](N)C(=O)O
inactive	0.0012	3.2%		420	> 3000		inactive			CCCCCCCCCCCOc1ccccc1CCC(=O)O[C@H]1CCOC[C@H]1OP(=O)(O)OC[C@H](N)C(=O)O
4.8%	0.32	12.7%	0.12	5.7	330					CCCCCCCCCCCOc1ccccc1CCC(=O)OCCOP(=O)(O)OC[C@H](N)C(=O)O
7.5%		inactive	0.13	> 3000	620	inactive				CCCCCCCC/C=C\CCCCCCCC(=O)OC[C@H](COC)OP(=O)(O)OC[C@H](N)C(=O)O
12.6%	0.00074	3.2%	10	420	12					C#CCOC[C@H](COC(=O)CCCCCCC/C=C\CCCCCCCC)OP(=O)(O)OC[C@H](N)C(=O)O
12.8%	0.0054	12.4%	4.8	250	24					CCCCCCCC/C=C\CCCCCCCC(=O)OC[C@@H](C)OP(=O)(O)OC[C@H](N)C(=O)O
inactive	0.0085	12.4%		150	> 3000		inactive			CCCCCCCCCCCOc1ccccc1CCC(=O)O[C@H]1COCC[C@@H]1OP(=O)(O)OC[C@H](N)C(=O)O
11.2%	0.034	11.3%	0.56	37	170					CCCCCCCC/C=C\CCCCCCCC(=O)OC[C@H](C)OP(=O)(O)OC[C@H](N)C(=O)O
13.5%		inactive	21	> 3000	5.7	inactive				COC[C@H](COC(=O)CCc1ccccc1OCc1cccc(Oc2ccccc2)c1)OP(=O)(O)OC[C@H](N)C(=O)O
inactive	0.02	10.6%		66	> 3000		inactive			CCCCCCCC/C=C\CCCCCCCC(=O)OCCOP(=O)(O)OC[C@H](N)C(=O)O
8.9%	0.00089	19.3%	0.61	1300	220					CCCCCCCCCCCOc1ccccc1CCC(=O)O[C@@H]1CCOC[C@@H]1OP(=O)(O)OC[C@H](N)C(=O)O
6.2%	0.11	13.7%	0.12	20	540					CCCCCCCC/C=C\CCCCCCCC(=O)OCCCOP(=O)(O)OC[C@H](N)C(=O)O
6.4%	0.0018	12%	1.3	840	63					CCCCCCCCCCCOc1ccccc1CCC(=O)O[C@@H]1COCCC1OP(=O)(O)OC[C@H](N)C(=O)O (single isomer, unassigned)
12.9%		inactive	12	> 3000	11	inactive				CCCCCCCC/C=C\CCCCCCCC(=O)OC[C@@H](COC)OP(=O)(O)OC[C@H](N)C(=O)O
9.7%	0.0088	2.5%	0.52	70	160					CCCCCCCC/C=C\CCCCCCCC(=O)O[C@H](COC)COP(=O)(O)OC[C@H](N)C(=O)O
6.1%	0.02	11.4%	0.22	79	250					CCCCCCCC/C=C\CCCCCCCC(=O)O[C@H](C)COP(=O)(O)OC[C@H](N)C(=O)O
3.7%	0.00079	8.6%	0.1	1300	340					CCCCCCCCCCCOc1ccccc1CCC(=O)OC1COCCC1OP(=O)(O)OC[C@H](N)C(=O)O (single isomer, unassigned)
12%	0.0099	13.8%	16	170	6.3					C[C@H](COP(=O)(O)OC[C@H](N)C(=O)O)OC(=O)CCc1ccccc1OCc1cccc(Oc2ccccc2)c1
12.4%	0.0013	20.8%	0.44	2300	220					N[C@@H](COP(=O)(O)OCCOC(=O)CCc1ccccc1OCc1cccc(Oc2ccccc2)c1)C(=O)O
12.2%		inactive	17	> 3000	6.1	inactive				CCCCCCCC/C=C\CCCCCCCC(=O)OC[C@@H](COCCC)OP(=O)(O)OC[C@H](N)C(=O)O
inactive	0.0034	11.6%		390	> 3000		inactive			CCCCCCCC/C=C\CCCCCCCC(=O)O[C@@H](C)COP(=O)(O)OC[C@H](N)C(=O)O
				> 3000	5			> 3000	1200	CCOC[C@H](COC(=O)CCc1ccccc1OCc1cccc(Oc2ccccc2)c1)OP(=O)(O)OC[C@H](N)C(=O)O
9.6%	0.00075	7.3%	0.13	1400	880					CCCCCCCC/C=C\CCCCCCCC(=O)OC[C@@H](COCc1ccccc1)OP(=O)(O)OC[C@H](N)C(=O)O
10%	0.039	11.4%	32	26	2.9					CCCCCCCCCCCOc1ccccc1CCC(=O)OC1COCC[C@H]1OP(=O)(O)OC[C@H](N)C(=O)O (single isomer, unassigned)
12.4%	0.0056	13.2%	11	290	9					C[C@H](COC(=O)CCc1ccccc1OCc1cccc(Oc2ccccc2)c1)OP(=O)(O)OC[C@H](N)C(=O)O
4.6%	0.0061	10.8%	0.076	240	470					CCCCCCCC/C=C\CCCCCCCC(=O)OCCCCCOP(=O)(O)OC[C@H](N)C(=O)O
